# Measured values of several laboratories.
# Each line is one published result; the experiments were not run side by side.
# mreB: mreB (Escherichia coli, UniProt P0A9X4)
# pol: pol (Feline immunodeficiency virus, UniProt P16088)
# Cnr2: Cannabinoid receptor 2 (Cnr2, Mus musculus, UniProt P47936)
# G protein-coupled receptor 88: G protein-coupled receptor 88 (Homo sapiens, UniProt Q9GZN0)
# CTSL: Procathepsin L (CTSL, Homo sapiens, UniProt P07711)
SMILES,target,assay,system,setting,endpoint,value
NC1CCCCc2c1[nH]c1cc(Cl)c(Cl)cc21 (stereo not shown),mreB,"ATPase activity, inhibitor, absorbance",,,IC50,29 µM
O=P(O)(O)Oc1ccccc1OP(=O)(O)O,"Signal transducer and activator of transcription 5B, SH2 (STAT5B, Homo sapiens, UniProt P51692)","ligand displacement, FP",,,IC50,1.95 µM
Cc1cc(/C=C/C#N)cc(C)c1Nc1ccnc(Nc2ccc(C#N)cc2)n1,pol,"enzyme activity, inhibitor",,,IC50,0.0509 µM
COC(=O)[C@H](CCC(=O)Nc1cccc2c1ccn2Cc1cccc(C(N)=O)c1)NC(=O)OCc1ccccc1,"NAD-dependent protein deacetylase sirtuin-1 (SIRT1, Homo sapiens, UniProt Q96EB6)","enzyme activity, inhibitor",,,IC50,67 µM
O=[As](O)(O)c1ccc(Cc2ccc([As](=O)(O)O)cc2)cc1,"Autotaxin (ENPP2, Homo sapiens, UniProt Q13822)","enzyme activity, inhibitor, absorbance",,pH 8,Ki,26 nM
CCCCCCC(C)(C)c1ccc([C@@H]2C[C@H](O)CC[C@H]2CCCO)c(O)c1,Cnr2,"cAMP, agonist",,,EC50,0.05 nM
O=C(NCc1ccc(F)cc1)c1cccc(Nc2ccc(-c3ccccc3)nn2)c1,"Anoctamin-2 (ANO2, Homo sapiens, UniProt Q9NQ90)","ion flux, inhibitor",,,IC50,8.2 µM
CCCC#Cc1ccc([C@@H](CO)C(=O)N[C@H](C)c2ccccc2)cc1,G protein-coupled receptor 88,"cAMP, agonist, TR-FRET",,,EC50,204 nM
C[C@]12CC[C@@H]3c4ccc(O)cc4CC[C@H]3[C@@H]1CC[C@@H]2O,"Protein disulfide-isomerase (P4HB, Homo sapiens, UniProt P07237)","binding, radioligand",,,Kd,1500 nM
C=CC(O)CO (stereo not shown),"Cytochrome P450 2E1 (Cyp2e1, Rattus norvegicus, UniProt P05182)","enzyme activity, inhibitor","Fischer 344 rat, liver microsomes",30 min,IC50,1000 µM
NC(=O)[C@@H]1CC(F)(F)CN1C(=O)c1ccc(N2CC(F)(F)C2)c(OCC2CC2)n1,Cnr2,"cAMP, agonist",,,EC50,3 nM
Cc1ccnc2c1NC(=O)c1cccnc1N2C1CC1,pol,"enzyme activity, inhibitor",,,IC50,1.4 µM
CCOC(=O)C(CC)(CCCSCCOCCOCCOCCOCCNC(=O)OC(C)(C)C)NC(=O)c1ccc(C2CC2)c(Cc2ccc(F)cc2)n1 (stereo not shown),Cnr2,"ligand displacement, radioligand",,cell membranes,Ki,93 nM
NC1CCCCc2c1[nH]c1ccc(Cl)c(Cl)c21 (stereo not shown),mreB,"ATPase activity, inhibitor, absorbance",,,IC50,25 µM
CC[C@H](C)COc1ccc([C@@H](CO)C(=O)N[C@H](C)c2ccccc2)cc1,G protein-coupled receptor 88,"cAMP, agonist, TR-FRET",,,EC50,2000 nM
Cc1nc([C@@](C)(CC2CC2)NC(=O)c2cc(OCC(F)(F)F)c(C3CC3)cn2)no1,Cnr2,"ligand displacement, radioligand",,cell membranes,Ki,6 nM
N[C@@H](CCP(=O)(O)O)C(=O)O,"Metabotropic glutamate receptor 7 (Grm7, Rattus norvegicus, UniProt P35400)","calcium signal, agonist",,,EC50,117000 nM
CC(C)C[C@H](NC(=O)[C@H]1O[C@@H]1C(=O)O)C(=O)NCCCCN=C(N)N,CTSL,"enzyme activity, inhibitor",,,IC50,0.000238 µM
Cc1nonc1Cn1nnc2c(N3CC[C@H](O)C3)nc(C(C)(C)C)nc21,Cnr2,"cAMP, agonist",,,EC50,0.2 nM
CCOC(=O)C(CC)(CCCSCCOCCOCCNc1ccc([N+](=O)[O-])c2nonc12)NC(=O)c1ccc(C2CC2)c(Cc2ccc(F)cc2)n1 (racemic),Cnr2,"ligand displacement, radioligand",,cell membranes,Ki,73 nM
CC(C)c1cccc(NC(=O)C2CC(=O)Nc3ccccc32)c1 (stereo not shown),CTSL,"enzyme activity, inhibitor, FRET",,,IC50,16.8 µM
CCOC(=O)[C@](CC)(CCC[S+]([O-])CCOCCOCCNC(=O)OC(C)(C)C)NC(=O)c1ccc(C2CC2)c(Cc2ccc(F)cc2)n1 (stereo partly shown),Cnr2,"ligand displacement, radioligand",,cell membranes,Ki,90 nM
CC(N)c1cc2cc(Br)ccc2[nH]1 (stereo not shown),mreB,"ATPase activity, inhibitor, absorbance",,,IC50,120 µM
CCOC(=O)C(CC)(CCCSCCOCCOCCOCCNC(=O)OC(C)(C)C)NC(=O)c1ccc(C2CC2)c(Cc2ccc(F)cc2)n1 (stereo not shown),Cnr2,"ligand displacement, radioligand",,cell membranes,Ki,117 nM
Cc1cc(SCc2sc(-c3ccc(C(F)(F)F)c(F)c3)nc2C)ccc1OCC(=O)O,"Thyroid hormone receptor beta (THRB, Homo sapiens, UniProt P10828)","reporter gene, antagonist, luciferase",,,IC50,25.8 µM
